In article PMC11613190 (iScience, 2024):
Blank lines part the entries; values can stand above or below the compound they belong to.

Experiments:
[1] = tested on: CF HBE cells cultured at ALI; assay: Total nitrate/nitrite release, fluorometric assay, CF HBE ALI cultures; type: cell-based, human; details: for Effect on AIP-1 stimulated nitrate release: inhibitor 10 μM with AIP-1 50 μM; for Effect on nitrate release evoked by C12: inhibitor 10 μM with C12 100 μM
Outline: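 Primary CF human bronchial epithelial cells, carrying scrambled shRNA or T2R14 knockdown, were seeded on collagen-coated Transwells at 500,000 cells/well and grown at air-liquid interface to day 30. The apical surface was exposed for 18 h to C12 (100 µM) or AIP-1 (50 µM), with or without gallein or U73122 (10 μM each). Apical secretions were mixed with reductase cofactor for 30 min at room temperature, then total nitrate/nitrite was read fluorometrically.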

T2R14 [2] = biological target: T1, T2R14 (Homo sapiens, UniProt Q9NYV8); assay: Intracellular calcium mobilization in human bronchial epithelial; type: cell-based
T1 sequence (Q9NYV8 1-317): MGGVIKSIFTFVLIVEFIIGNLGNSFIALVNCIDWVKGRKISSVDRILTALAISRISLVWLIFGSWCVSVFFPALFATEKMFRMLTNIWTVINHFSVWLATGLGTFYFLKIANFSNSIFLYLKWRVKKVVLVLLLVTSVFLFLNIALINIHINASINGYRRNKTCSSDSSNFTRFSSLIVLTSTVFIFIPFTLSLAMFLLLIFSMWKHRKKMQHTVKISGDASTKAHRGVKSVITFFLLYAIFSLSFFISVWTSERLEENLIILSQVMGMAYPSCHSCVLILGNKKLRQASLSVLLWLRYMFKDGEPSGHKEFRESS

T2R14 [3] = biological target: T1, T2R14; assay: Intracellular calcium mobilization in HEK293T cells overexpressing T2R14; type: cell-based; details: for Intracellular calcium mobilization: HEK293T cells overexpressing T2R14, concentration series
Outline: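 HEK293T cells overexpressing T2R14 were loaded for agonist-induced intracellular calcium mobilization. They were treated with increasing concentrations of the bacterial quorum-sensing molecule 3-oxo-C12-AHL (4.5–300 μM), tyrosol (15–1000 μM) or farnesol (7.5–500 μM).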

NuLi-1 and CuFi-1 cells = assay: cAMP response to CFTR corrector in airway epithelial cell lines; type: cell-based, human; details: 5 µM for 24 h
[4] = EC50, intracellular calcium mobilization, both BCF and BD cells

Structure (SMILES): CCCCCCCCCC(=O)CC(=O)N[C@H]1CCOC1=O [C12, 3-oxo-12-AHL]
- Total nitrate release vs untreated controls ([1]; apical exposure 18 h, C12 100 μM, AIP-1 50 μM): significant elevation of total nitrate release
- EC50 (T2R14 [2]; read-out: EC50, intracellular calcium mobilization, both BCF and BD cells): ~100 µM
- Intracellular calcium mobilization (T2R14 [3]): concentration dependent increase in intracellular calcium mobilization
- EC50 (T2R14 [3]; read-out: EC50, intracellular calcium mobilization, HEK 293T cells overexpressing T2R14): ~60 µM

- EC50 (T2R14 [2]; EC50, Ca2+ mobilization, all the cell types investigated (NuLi-1, CuFi-1, BD, BCF)): ~500 µM
Structure (SMILES): CN(C)CCOC(c1ccccc1)c1ccccc1 [DPH, diphenhydramine]

Structure (SMILES): O=C1OC2(c3ccccc31)c1ccc(O)c(O)c1Oc1c2ccc(O)c1O [Gallein]
- Effect on AIP-1 stimulated nitrate release [1]: without altering the AIP-1 stimulated release significantly
- Effect on nitrate release evoked by C12 [1]: reduced the nitrate release evoked by C12

Structure (SMILES): COc1ccc2c(c1)CC[C@@H]1[C@@H]2CC[C@]2(C)[C@@H](NCCCCCCN3C(=O)C=CC3=O)CC[C@@H]12 [U73122]
- Effect on AIP-1 stimulated nitrate release [1]: without altering the AIP-1 stimulated release significantly
- Effect on nitrate release evoked by C12 [1]: reduced the nitrate release evoked by C12

Structure (SMILES): Cc1ccc(NC(=O)C2(c3ccc4c(c3)OC(F)(F)O4)CC2)nc1-c1cccc(C(=O)O)c1 [VX-809, lumacaftor]
- cAMP levels in response to forskolin (NuLi-1 and CuFi-1 cells; CuFi-1 cells): significant increase in cAMP levels
- cAMP levels in response to forskolin (NuLi-1 and CuFi-1 cells; NuLi cells): No significant change

- EC50 (T2R14 [2]; [4]): ~120 µM
Structure (SMILES): CC(C)=CCC/C(C)=C/CC/C(C)=C/CO [farnesol]
- Intracellular calcium mobilization (T2R14 [3]): concentration dependent increase in intracellular calcium mobilization

- EC50 (T2R14 [2]; [4]): ~100 µM
Structure (SMILES): OCCc1ccc(O)cc1 [tyrosol]
- Intracellular calcium mobilization (T2R14 [3]): concentration dependent increase in intracellular calcium mobilization
